ChEMBL document CHEMBL5661979, “Pharmacological inhibition of BMK1 suppresses tumor growth through promyelocytic leukemia protein” (Cancer Cell, 2010)
The source made the active and inactive calls. No cut-off for these calls is given here.

Legend:
[1] = target: Ribosomal protein S6 kinase beta-1 (Homo sapiens, UniProt P23443); experiment: Inhibition of P70S6K in human HeLa cells lysate pre incubated for 15 mins followed by ATP acyl phosphate probe addition and measured after 10 mins by LC-MS/MS analysis; type: subcellular
[2] = test system: A549; experiment: Antitumor activity against human A549 cells xenografted in NOD/SCID mouse assessed as increase in p21 protein expression level at 50 mg/kg, ip administered twice a day for 2 days by Western blot analysis; type: functional, organism-based; details: time 2.0 day
Summary of the method: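 A549 cells (1×10^6, in DMEM) were injected s.c. into the right flank of 6-week-old Nod/Scid mice. On day 21, mice received 50 mg/kg twice daily or carrier; 2 per group. After 2 days, tumors were homogenized in E1A buffer. Western blot read BMK1 activation (mobility shift) and p21, quantified by densitometry normalized to GAPDH.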

[3] = target: Interleukin-1 receptor-associated kinase 4 (Homo sapiens, UniProt Q9NWZ3); experiment: Inhibition of IRAK4 in human HeLa cells lysate pre incubated for 15 mins followed by ADP acyl phosphate probe addition and measured after 10 mins by LC-MS/MS analysis; type: subcellular
[4] = target: Mitogen-activated protein kinase 7 (Mus musculus) (UniProt Q9WVS8); experiment: Inhibition of BMK1 in mouse MEF cells assessed as increase in p21 protein expression at 5 uM incubated for 16 hrs by Western blot analysis; type: cell-based
Summary of the method: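 Pml+/+ or Pml−/− MEFs treated ±5 μM inhibitor for 16 h. Lysates western blotted for p21, quantified by densitometry and normalized to GAPDH, relative to untreated Pml+/+ MEF set as 1. n = 3, ±SEM.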

[5] = Toxicity in C57Bl/6 mouse assessed as effect on injection site at 50 mg/kg, ip for 14 days; type: organism-based; details: in vivo, 336 h, time 14 day
[6] = target: T1, Phosphatidylinositol 5-phosphate 4-kinase type-2 alpha (Homo sapiens) (UniProt P48426); experiment: Inhibition of PIP5K2A LIP1 site in human HeLa cells lysate at 2 uM pre incubated for 15 mins followed by ADP acyl phosphate probe addition and measured after 10 mins by LC-MS/MS analysis relative to control; type: subcellular; details: time 25.0 min
T1 sequence (whole entry): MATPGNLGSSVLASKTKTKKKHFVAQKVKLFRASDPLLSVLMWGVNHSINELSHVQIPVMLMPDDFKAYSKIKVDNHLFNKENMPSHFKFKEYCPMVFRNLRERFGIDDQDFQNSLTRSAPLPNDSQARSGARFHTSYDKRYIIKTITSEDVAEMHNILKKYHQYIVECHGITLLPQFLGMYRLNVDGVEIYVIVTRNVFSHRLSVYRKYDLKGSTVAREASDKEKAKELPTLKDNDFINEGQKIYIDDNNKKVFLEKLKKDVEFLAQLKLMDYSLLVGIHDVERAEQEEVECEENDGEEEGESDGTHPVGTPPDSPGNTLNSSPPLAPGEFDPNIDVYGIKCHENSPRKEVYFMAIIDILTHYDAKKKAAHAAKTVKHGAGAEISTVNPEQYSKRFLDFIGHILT

[7] = target: PKC alpha and beta-2 (Homo sapiens, UniProt P17252+P05771); experiment: Inhibition of PKCalpha/beta in human HeLa cells lysate at 50 uM pre incubated for 15 mins followed by ATP acyl phosphate probe addition and measured after 10 mins by LC-MS/MS analysis relative to control; type: subcellular; details: time 25.0 min
[8] = target: Phosphatidylinositol 4-phosphate 3-kinase C2 domain-containing subunit beta (Homo sapiens, UniProt O00750); experiment: Inhibition of PIK3C2B in human HeLa cells lysate at 10 uM pre incubated for 15 mins followed by ATP acyl phosphate probe addition and measured after 10 mins by LC-MS/MS analysis relative to control; type: subcellular; details: time 25.0 min
[9] = target: Ribosomal protein S6 kinase alpha-1 (Homo sapiens, UniProt Q15418); experiment: Inhibition of RSK1 domain 2 K2 site in human HeLa cells lysate at 10 uM pre incubated for 15 mins followed by ADP acyl phosphate probe addition and measured after 10 mins by LC-MS/MS analysis relative to control; type: subcellular; details: time 25.0 min
[10] = Inhibition of SRC/FYN/YES in human HeLa cells lysate at 10 uM pre incubated for 15 mins followed by ATP acyl phosphate probe addition and measured after 10 mins by LC-MS/MS analysis relative to control; details: 25 min, condition cancer
[11] = target: T2, Non-receptor tyrosine-protein kinase TNK1 (Homo sapiens) (UniProt Q13470); experiment: Inhibition of TNK1 in human HeLa cells lysate at 10 uM pre incubated for 15 mins followed by ADP acyl phosphate probe addition and measured after 10 mins by LC-MS/MS analysis relative to control; type: subcellular; details: time 25.0 min
T2 sequence (whole entry): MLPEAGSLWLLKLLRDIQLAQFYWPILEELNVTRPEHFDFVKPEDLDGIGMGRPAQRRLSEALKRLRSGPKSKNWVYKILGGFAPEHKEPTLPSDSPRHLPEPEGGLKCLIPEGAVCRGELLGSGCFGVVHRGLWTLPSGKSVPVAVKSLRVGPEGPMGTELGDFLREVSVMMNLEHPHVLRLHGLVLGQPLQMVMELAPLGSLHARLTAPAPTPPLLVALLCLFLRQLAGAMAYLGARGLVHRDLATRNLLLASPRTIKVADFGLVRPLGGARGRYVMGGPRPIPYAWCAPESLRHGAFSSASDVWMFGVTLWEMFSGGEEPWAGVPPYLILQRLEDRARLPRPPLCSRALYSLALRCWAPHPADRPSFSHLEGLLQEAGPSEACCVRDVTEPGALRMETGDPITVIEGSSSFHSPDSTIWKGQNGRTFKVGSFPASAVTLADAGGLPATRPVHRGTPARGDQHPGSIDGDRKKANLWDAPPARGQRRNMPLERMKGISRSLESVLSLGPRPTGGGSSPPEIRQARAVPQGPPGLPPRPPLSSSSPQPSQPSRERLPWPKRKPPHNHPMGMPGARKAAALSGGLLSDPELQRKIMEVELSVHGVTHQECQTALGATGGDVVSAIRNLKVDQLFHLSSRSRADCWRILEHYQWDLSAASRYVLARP

[12] = target: Serine/threonine-protein kinase 24 (Homo sapiens, UniProt Q9Y6E0); experiment: Inhibition of MST3 in human HeLa cells lysate pre incubated for 15 mins followed by ATP acyl phosphate probe addition and measured after 10 mins by LC-MS/MS analysis; type: subcellular
[13] = target: Mitogen-activated protein kinase kinase kinase 8 (Homo sapiens, UniProt P41279); experiment: Inhibition of COT in human HeLa cells lysate pre incubated for 15 mins followed by ADP acyl phosphate probe addition and measured after 10 mins by LC-MS/MS analysis; type: subcellular
[14] = target: Inhibitor of nuclear factor kappa-B kinase subunit beta (Homo sapiens, UniProt O14920); experiment: Inhibition of IKKB in human HeLa cells lysate pre incubated for 15 mins followed by ADP acyl phosphate probe addition and measured after 10 mins by LC-MS/MS analysis; type: subcellular

Sequence of Mitogen-activated protein kinase 7 (Mus musculus) (Q9WVS8 whole entry): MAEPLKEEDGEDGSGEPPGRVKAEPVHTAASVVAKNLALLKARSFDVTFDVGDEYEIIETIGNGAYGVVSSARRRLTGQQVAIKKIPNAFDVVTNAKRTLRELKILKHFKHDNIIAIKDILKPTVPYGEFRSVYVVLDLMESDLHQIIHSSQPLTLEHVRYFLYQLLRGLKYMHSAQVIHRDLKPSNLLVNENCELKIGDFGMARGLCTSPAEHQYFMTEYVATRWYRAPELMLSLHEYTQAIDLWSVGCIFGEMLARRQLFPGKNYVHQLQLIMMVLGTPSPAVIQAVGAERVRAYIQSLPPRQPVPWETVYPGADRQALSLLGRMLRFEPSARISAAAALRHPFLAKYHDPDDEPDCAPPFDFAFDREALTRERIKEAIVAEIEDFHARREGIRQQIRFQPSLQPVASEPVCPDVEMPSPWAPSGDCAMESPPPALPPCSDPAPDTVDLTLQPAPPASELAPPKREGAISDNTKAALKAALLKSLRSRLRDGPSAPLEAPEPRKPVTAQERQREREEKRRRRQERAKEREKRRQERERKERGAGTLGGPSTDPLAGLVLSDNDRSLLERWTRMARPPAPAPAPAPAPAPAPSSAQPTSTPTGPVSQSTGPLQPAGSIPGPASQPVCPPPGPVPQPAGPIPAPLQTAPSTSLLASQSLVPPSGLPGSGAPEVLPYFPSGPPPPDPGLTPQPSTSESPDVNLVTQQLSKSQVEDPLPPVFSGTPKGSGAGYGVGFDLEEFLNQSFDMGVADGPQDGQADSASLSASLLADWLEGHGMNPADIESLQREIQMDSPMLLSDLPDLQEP
Sequence of Ribosomal protein S6 kinase alpha-1 (Q15418 whole entry, the tested form may be a part): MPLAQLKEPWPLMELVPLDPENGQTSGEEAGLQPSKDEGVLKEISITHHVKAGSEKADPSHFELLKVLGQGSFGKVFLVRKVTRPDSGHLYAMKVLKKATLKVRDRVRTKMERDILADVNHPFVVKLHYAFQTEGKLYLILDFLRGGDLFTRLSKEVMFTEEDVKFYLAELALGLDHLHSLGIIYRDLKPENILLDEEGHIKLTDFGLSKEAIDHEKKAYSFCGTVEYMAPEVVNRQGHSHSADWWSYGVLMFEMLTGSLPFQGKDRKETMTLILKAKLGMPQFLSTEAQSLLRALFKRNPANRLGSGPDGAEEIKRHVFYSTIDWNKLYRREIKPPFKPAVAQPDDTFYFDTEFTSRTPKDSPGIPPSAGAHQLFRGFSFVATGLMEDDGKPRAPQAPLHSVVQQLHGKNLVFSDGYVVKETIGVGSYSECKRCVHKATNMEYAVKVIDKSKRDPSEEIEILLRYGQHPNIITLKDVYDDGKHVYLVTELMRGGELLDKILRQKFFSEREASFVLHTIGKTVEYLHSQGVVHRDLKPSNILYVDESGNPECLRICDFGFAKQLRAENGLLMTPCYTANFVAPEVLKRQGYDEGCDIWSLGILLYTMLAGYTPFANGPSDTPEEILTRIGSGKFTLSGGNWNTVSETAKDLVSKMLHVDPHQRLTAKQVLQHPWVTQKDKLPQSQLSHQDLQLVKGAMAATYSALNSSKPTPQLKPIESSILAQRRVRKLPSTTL
Sequence of Ribosomal protein S6 kinase beta-1 (P23443 whole entry): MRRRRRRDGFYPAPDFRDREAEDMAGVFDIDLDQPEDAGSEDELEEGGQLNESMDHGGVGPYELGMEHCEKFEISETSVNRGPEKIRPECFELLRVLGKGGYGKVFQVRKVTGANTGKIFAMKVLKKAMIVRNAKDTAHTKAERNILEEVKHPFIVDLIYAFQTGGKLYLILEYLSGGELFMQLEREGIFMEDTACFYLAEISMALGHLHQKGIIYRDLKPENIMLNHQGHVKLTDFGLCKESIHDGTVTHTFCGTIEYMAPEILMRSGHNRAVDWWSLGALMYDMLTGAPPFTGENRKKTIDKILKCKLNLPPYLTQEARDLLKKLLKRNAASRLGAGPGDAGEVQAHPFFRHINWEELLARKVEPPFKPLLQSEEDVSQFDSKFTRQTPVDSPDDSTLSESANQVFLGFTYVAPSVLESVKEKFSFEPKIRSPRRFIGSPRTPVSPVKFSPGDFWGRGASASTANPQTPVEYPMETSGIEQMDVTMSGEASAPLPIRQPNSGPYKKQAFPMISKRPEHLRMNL
Sequence of PKC alpha and beta-2 (P05771 whole entry, looked up, the tested form may be a part): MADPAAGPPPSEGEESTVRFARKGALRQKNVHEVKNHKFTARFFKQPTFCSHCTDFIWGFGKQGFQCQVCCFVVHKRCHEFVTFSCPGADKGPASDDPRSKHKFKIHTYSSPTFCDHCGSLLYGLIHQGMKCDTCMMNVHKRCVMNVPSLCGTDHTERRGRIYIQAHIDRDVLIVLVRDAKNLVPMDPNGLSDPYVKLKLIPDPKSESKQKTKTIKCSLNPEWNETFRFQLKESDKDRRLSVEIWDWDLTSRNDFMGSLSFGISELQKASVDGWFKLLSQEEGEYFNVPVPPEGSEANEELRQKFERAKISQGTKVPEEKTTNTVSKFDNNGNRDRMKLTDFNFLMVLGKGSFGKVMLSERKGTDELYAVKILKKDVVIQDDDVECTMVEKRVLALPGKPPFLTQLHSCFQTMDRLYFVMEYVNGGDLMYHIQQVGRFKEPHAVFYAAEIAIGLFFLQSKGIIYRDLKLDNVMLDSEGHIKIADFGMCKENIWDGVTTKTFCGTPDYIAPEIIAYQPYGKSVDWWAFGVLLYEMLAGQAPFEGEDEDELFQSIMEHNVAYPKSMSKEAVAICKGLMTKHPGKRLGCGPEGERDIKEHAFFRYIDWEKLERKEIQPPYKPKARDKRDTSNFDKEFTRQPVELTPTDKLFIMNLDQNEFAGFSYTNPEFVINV
Sequence of Interleukin-1 receptor-associated kinase 4 (Q9NWZ3 whole entry): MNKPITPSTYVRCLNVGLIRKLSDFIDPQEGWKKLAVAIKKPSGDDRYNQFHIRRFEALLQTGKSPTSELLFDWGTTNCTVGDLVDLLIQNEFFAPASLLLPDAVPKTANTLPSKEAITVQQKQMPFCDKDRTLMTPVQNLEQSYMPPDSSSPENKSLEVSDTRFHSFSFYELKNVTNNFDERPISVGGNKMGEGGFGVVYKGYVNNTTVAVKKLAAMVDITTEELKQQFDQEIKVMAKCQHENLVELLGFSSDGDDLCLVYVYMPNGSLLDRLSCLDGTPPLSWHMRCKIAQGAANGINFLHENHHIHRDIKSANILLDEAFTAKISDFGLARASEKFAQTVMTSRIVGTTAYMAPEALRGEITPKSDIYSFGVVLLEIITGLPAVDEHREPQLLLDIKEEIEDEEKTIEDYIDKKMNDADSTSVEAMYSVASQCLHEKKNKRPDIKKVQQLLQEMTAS
Sequence of Mitogen-activated protein kinase kinase kinase 8 (P41279 whole entry): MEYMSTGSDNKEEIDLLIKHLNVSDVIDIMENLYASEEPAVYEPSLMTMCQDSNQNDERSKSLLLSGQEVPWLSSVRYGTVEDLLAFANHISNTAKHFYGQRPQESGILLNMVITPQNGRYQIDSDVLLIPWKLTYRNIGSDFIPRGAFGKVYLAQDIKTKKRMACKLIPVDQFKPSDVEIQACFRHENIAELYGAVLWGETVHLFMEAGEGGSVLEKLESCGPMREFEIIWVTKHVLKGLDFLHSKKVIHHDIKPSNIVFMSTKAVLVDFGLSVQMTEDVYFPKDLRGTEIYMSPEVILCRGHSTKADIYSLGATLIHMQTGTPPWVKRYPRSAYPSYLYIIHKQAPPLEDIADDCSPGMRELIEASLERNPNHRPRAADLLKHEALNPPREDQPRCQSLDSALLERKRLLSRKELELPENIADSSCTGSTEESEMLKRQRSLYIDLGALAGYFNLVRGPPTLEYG
Sequence of Serine/threonine-protein kinase 24 (Q9Y6E0 whole entry): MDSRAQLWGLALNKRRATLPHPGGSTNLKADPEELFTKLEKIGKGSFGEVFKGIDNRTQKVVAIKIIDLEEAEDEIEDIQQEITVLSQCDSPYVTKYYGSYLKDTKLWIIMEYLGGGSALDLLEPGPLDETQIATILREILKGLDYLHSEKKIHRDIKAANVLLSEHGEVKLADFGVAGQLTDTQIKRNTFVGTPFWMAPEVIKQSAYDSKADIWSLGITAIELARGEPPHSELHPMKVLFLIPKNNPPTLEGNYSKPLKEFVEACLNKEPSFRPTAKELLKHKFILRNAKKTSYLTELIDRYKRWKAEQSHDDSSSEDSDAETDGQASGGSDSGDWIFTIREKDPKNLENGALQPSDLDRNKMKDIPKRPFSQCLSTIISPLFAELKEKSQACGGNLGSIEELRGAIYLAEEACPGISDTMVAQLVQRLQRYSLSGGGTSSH

## CCOc1cc(N2CCC(O)CC2)ccc1Nc1ncc2c(n1)N(C)c1ccccc1C(=O)N2C
[1]
  IC50: > 50 µM
[2]
  Activity: Active
[3]
  IC50: > 50 µM
[4]
  inhibition: Active
[5]
  Activity: Non-Toxic
[6]
  inhibition: 3.5%
[7]
  inhibition: 14.4%
[8]
  inhibition: 6.5%
[9]
  inhibition: 5.4%
[10]
  inhibition at 10 µM: -68.3%
[11]
  inhibition: 46%
[12]
  IC50: > 50 µM
[13]
  IC50: > 50 µM
[14]
  IC50: > 50 µM
